Reference: ChEMBL document CHEMBL1122310, “Synthesis of exo-3-phenylbicyclo[3.2.1]oct-3-en-2-amine and related compounds as potential analgesics” (1983)
“And” between values parts separate entries of the source, which are not always exact repeats. Equal entries are not always repeated.

Tests used:
Format in all cases: functional
[1] = tested on: Rattus norvegicus; test: Behavioral stimulant activity in rat by peroral administration; Inactive
[2] = organism: Rattus norvegicus; test: Antinociceptive activity by measuring in flamed paw pressure threshold in rat
Outline: (§1)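 ED50 determination: six animals per dose group, each dose tested on two or three separate occasions. Pooled data (total dose groups of 12 or 18 animals) analysed by regression to give ED50. Inflamed-paw pressure test in rats; acetylcholine-induced writhing in mice. Doses for the rat paw test given po.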

[3] = tested on: Rattus norvegicus; test: Behavioral stimulant activity in rat by sc administration; Slight to moderate CNS stimulation
[4] = organism: Mus musculus; test: Antinociceptive activity by measuring inhibition of acetylcholine writhing in mouse; outline: as §1
[5] = tested on: Rattus norvegicus; test: Behavioral stimulant activity in rat by sc administration; Moderate CNS stimulation
[6] = tested on: Rattus norvegicus; test: Behavioral stimulant activity in rat by sc administration; Marked CNS stimulation
[7] = tested on: Rattus norvegicus; test: Behavioral stimulant activity in rat by sc administration; Marked CNS activity

Row | SMILES | Dose [1] [mg/kg] | ED50 [2] [mg/kg] | Dose [3] [mg/kg] | ED50 [4] [mg/kg] | Dose [5] [mg/kg] | Dose [6] | Dose [7] [mg/kg]
1 | C1=C(c2ccccc2)[C@@H](NCCc2ccccc2)C2CCC1C2 (some centres not stated) | 50 | > 30 |  |  |  |  | 
2 | CN(CC1CC1)[C@@H]1C(c2ccccc2)=CC2CCC1C2 (some centres not stated) |  | > 30 | 50 |  |  |  | 
3 | COCCN(C)[C@@H]1C(c2ccccc2)=CC2CCC1C2 (some centres not stated) | 25 | > 30 |  |  |  |  | 
4 | C=CCN[C@@H]1C(c2ccccc2)=CC2CCC1C2 (some centres not stated) |  | 11 |  | 13.7 | 50 |  | 
5 | CCN(CC)[C@@H]1C(c2ccccc2)=CC2CCC1C2 (some centres not stated) |  | > 30 | 25 | 2.4 |  |  | 
6 | C1=C(c2ccccc2)[C@@H](N2CCCC2)C2CCC1C2 (some centres not stated) |  | 15.7 |  | 19 |  | 25 mg/kg and 50 mg/kg | 
7 | CN[C@@H]1C(c2ccccc2)=CC2CCC1C2 (some centres not stated) |  | 13.4 |  | 4 |  |  | 
8 | CN(C)[C@@H]1C(c2ccccc2)=CC2CCC1C2 (some centres not stated) |  | 2.9 |  | 3.9 |  | 50 mg/kg | 
9 | CCCN(C)[C@@H]1C(c2ccccc2)=CC2CCC1C2 (some centres not stated) | 25 | > 30 |  |  |  |  | 
10 | COc1cccc(C2=CC3CCC(C3)[C@@H]2N(C)C)c1 (some centres not stated) |  | 7.8 |  | 34.4 |  | 50 mg/kg | 
11 | CCN(C)[C@@H]1C(c2cccc(O)c2)=CC2CCC1C2 (some centres not stated) | 25 | > 30 |  |  |  |  | 
12 | CC(C)N(C)[C@@H]1C(c2ccccc2)=CC2CCC1C2 (some centres not stated) | 25 | > 30 |  |  |  |  | 
13 | C=CCN(C)[C@@H]1C(c2ccccc2)=CC2CCC1C2 (some centres not stated) | 25 | > 30 |  |  |  |  | 
14 | CCN(C)[C@@H]1C(c2ccccc2)=CC2CCC1C2 (some centres not stated) |  | 1.4 |  | 11.8 |  | 25 mg/kg | 
15 | C1=C(c2ccccc2)[C@@H](NCC2CCCO2)C2CCC1C2 (some centres not stated) | 50 | > 30 |  | > 30 |  |  | 
16 | COCCN[C@@H]1C(c2ccccc2)=CC2CCC1C2 (some centres not stated) |  |  |  | 27.7 |  |  | 
17 | C1=C(c2ccccc2)[C@@H](NCC2CC2)C2CCC1C2 (some centres not stated) | 25 | > 30 |  | 4.1 |  |  | 
18 | CCCN[C@@H]1C(c2ccccc2)=CC2CCC1C2 (some centres not stated) |  | > 30 | 25 |  |  |  | 
19 | CC(C)N[C@@H]1C(c2ccccc2)=CC2CCC1C2 (some centres not stated) |  | > 30 |  | 15.4 |  |  | 
20 | CN(C)CCN(C)[C@@H]1C(c2ccccc2)=CC2CCC1C2 (some centres not stated) | 25 | > 30 |  |  |  |  | 
21 | CN(C)CCN[C@@H]1C(c2ccccc2)=CC2CCC1C2 (some centres not stated) | 50 | 18.1 |  | 31 |  |  | 
22 | CCN[C@@H]1C(c2ccccc2)=CC2CCC1C2 (some centres not stated) |  | 3.1 | 25 | 15.6 |  | 50 mg/kg | 
23 | CCN(C)[C@@H]1C(c2cccc(OC)c2)=CC2CCC1C2 (some centres not stated) |  | 10.4 |  | 30.6 |  |  | 
24 | N[C@@H]1C(c2ccccc2)=CC2CCC1C2 (some centres not stated) | 25 | > 10 |  | 8.3 |  |  | 25
25 | CC(N)Cc1ccccc1 (configuration not stated) [AMPHETAMINE] |  | 2.1 | 6.25 | 1.6 |  | 12.5 mg/kg | 
26 | COc1ccc2c3c1O[C@H]1[C@@H](O)C=C[C@H]4[C@@H](C2)N(C)CC[C@@]341 [CODEINE] | 50 | 5.7 |  | 10.3 |  |  | 
